Experimental data from ChEMBL document CHEMBL1126110, “Antirhinoviral activity of heterocyclic analogs of Win 54954” (1992).
In brackets after ≈: the same amount, converted by molar mass. Each block holds one molecule with its values, some of them ahead of it. Activity calls are given as the source filed them. The rule behind the calls is not given here.

What was measured:
Human rhinovirus sp. [1] = test: (§1) In vitro inhibition of 80% of the serotypes; type: functional
In short: (§2)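 Fifteen rhinovirus serotypes (HRV-14 plus 14 more) were each run in a plaque reduction assay in HeLa-Ohio cells. The MIC for each serotype was the μM concentration giving 50% plaque reduction. MIC80 is the concentration that inhibited 80% of the serotypes tested.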

rhinovirus B14 [2] = test: Minimum inhibitory concentration in vitro against HRV-14 in a plaque reduction assay; type: functional, human rhinovirus type 14; settings: Rhinovirus B
In short: (§3)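 Plaque reduction assay in HeLa-Ohio cells. MIC is the concentration (μM) that cut plaque number by 50%.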

Human rhinovirus sp. [3] = test: as §1; type: functional; in short: as §2; remark: listed apart in the source
rhinovirus A21 = test: Minimum inhibitory concentration against human rhinovirus serotype 21; type: functional; settings: Rhinovirus A; in short: as §3
rhinovirus A15 = test: Minimum inhibitory concentration against human rhinovirus serotype 15; type: functional; settings: Rhinovirus A; in short: as §3
rhinovirus A2 [4] = test: (§4) Minimum inhibitory concentration against human rhinovirus serotype 2; type: functional; settings: Rhinovirus A; in short: as §3
rhinovirus A89 = test: Minimum inhibitory concentration against human rhinovirus serotype 89; type: functional; settings: Rhinovirus A; in short: as §3
Human rhinovirus 1A = test: Minimum inhibitory concentration against human rhinovirus serotype 1A; type: functional; in short: as §3
rhinovirus A30 = test: Minimum inhibitory concentration against human rhinovirus serotype 30; type: functional; settings: Rhinovirus A; in short: as §3
rhinovirus A50 = test: Minimum inhibitory concentration against human rhinovirus serotype 50; type: functional; settings: Rhinovirus A; in short: as §3
rhinovirus A22 = test: Minimum inhibitory concentration against human rhinovirus serotype 22; type: functional; settings: Rhinovirus A; in short: as §3
rhinovirus B86 = test: Minimum inhibitory concentration against human rhinovirus serotype 86; type: functional; settings: Rhinovirus B; in short: as §3
rhinovirus B14 [5] = test: Minimum inhibitory concentration against human rhinovirus serotype 14; type: functional; settings: Rhinovirus B; in short: as §3
rhinovirus A25 = test: Minimum inhibitory concentration against human rhinovirus serotype 25; type: functional; settings: Rhinovirus A; in short: as §3
rhinovirus A1B = test: Minimum inhibitory concentration against human rhinovirus serotype 1B; type: functional; settings: Rhinovirus A; in short: as §3
rhinovirus B6 = test: Minimum inhibitory concentration against human rhinovirus serotype 6; type: functional; settings: Rhinovirus B; in short: as §3
rhinovirus A41 = test: Minimum inhibitory concentration against human rhinovirus serotype 41; type: functional; settings: Rhinovirus A; in short: as §3
rhinovirus A2 [6] = test: as §4; type: functional; settings: Rhinovirus A; in short: as §3; remark: listed apart in the source
rhinovirus A67 = test: Minimum inhibitory concentration against human rhinovirus serotype 67; type: functional; settings: Rhinovirus A; in short: as §3
rhinovirus B14 [7] = test: Minimum inhibitory concentration in vitro against HRV-14 in a plaque reduction assay; NA=Not active; type: functional, organism-based; settings: human rhinovirus type 14; in short: as §3

Compound: Cc1cc(CCCCCOc2c(Cl)cc(-c3ccc(C)o3)cc2Cl)on1
MIC80 (Human rhinovirus sp. [1]): 1.27 µM (≈ 0.501 µg/mL)
MIC (rhinovirus B14 [2]): 2.64 µM (≈ 1.04 µg/mL)

Compound: Cc1cc(CCCCCOc2c(Cl)cc(-c3nnnn3C)cc2Cl)on1
MIC80 (Human rhinovirus sp. [1]): 7.02 µM (≈ 2.78 µg/mL)
MIC (rhinovirus B14 [2]): 2.04 µM (≈ 0.808 µg/mL)
MIC80 (Human rhinovirus sp. [3]): 7.02 µM (≈ 2.78 µg/mL)

Compound: Cc1cc(CCCCCOc2c(Cl)cc(-c3nnn(C)n3)cc2Cl)on1
MIC (rhinovirus A21): 0.02 µM (≈ 0.00793 µg/mL)
MIC (rhinovirus A15): 0.25 µM (≈ 0.0991 µg/mL)
MIC (rhinovirus A2 [4]): 0.025 µM (≈ 0.00991 µg/mL)
MIC (rhinovirus A89): 0.01 µM (≈ 0.00396 µg/mL)
MIC (Human rhinovirus 1A): 0.38 µM (≈ 0.151 µg/mL)
MIC (rhinovirus A30): 0.23 µM (≈ 0.0911 µg/mL)
MIC (rhinovirus A50): 0.06 µM (≈ 0.0238 µg/mL)
MIC (rhinovirus A22): 0.008 µM (≈ 0.00317 µg/mL)
MIC (rhinovirus B86): 0.24 µM (≈ 0.0951 µg/mL)
MIC (rhinovirus B14 [5]): 0.38 µM (≈ 0.151 µg/mL)
MIC80 (Human rhinovirus sp. [1]): 0.25 µM (≈ 0.0991 µg/mL)
MIC (rhinovirus B14 [2]): 0.38 µM (≈ 0.151 µg/mL)
MIC (rhinovirus A25): 0.08 µM (≈ 0.0317 µg/mL)
MIC (rhinovirus A1B): 0.05 µM (≈ 0.0198 µg/mL)
MIC (rhinovirus B6): 0.23 µM (≈ 0.0911 µg/mL)
MIC (rhinovirus A41): 0.63 µM (≈ 0.25 µg/mL)
MIC (rhinovirus A2 [6]): 0.025 µM (≈ 0.00991 µg/mL)
MIC (rhinovirus A67): 0.18 µM (≈ 0.0713 µg/mL)

Compound: Cc1cc(CCCCCOc2c(Cl)cc(-c3nc(C)c(C)o3)cc2Cl)on1
MIC80 (Human rhinovirus sp. [1]): 1.3 µM (≈ 0.532 µg/mL)
MIC (rhinovirus B14 [2]): 2.79 µM (≈ 1.14 µg/mL)

Compound: Cc1cc(CCCCCOc2c(Cl)cc(-c3ccc(C)s3)cc2Cl)on1
MIC80 (Human rhinovirus sp. [1]): 1.71 µM (≈ 0.702 µg/mL)
MIC (rhinovirus B14 [2]): 5.2 µM (≈ 2.13 µg/mL)

Compound: Cc1cc(CCCCCOc2c(Cl)cc(C3=NCCO3)cc2Cl)on1 [WIN-54954]
MIC (rhinovirus A21): 0.02 µM (≈ 0.00767 µg/mL)
MIC (rhinovirus A15): 0.41 µM (≈ 0.157 µg/mL)
MIC (rhinovirus A2 [4]): 0.023 µM (≈ 0.00882 µg/mL)
MIC (rhinovirus A89): 0.02 µM (≈ 0.00767 µg/mL)
MIC (Human rhinovirus 1A): 2.51 µM (≈ 0.962 µg/mL)
MIC (rhinovirus A30): 0.09 µM (≈ 0.0345 µg/mL)
MIC (rhinovirus A50): 0.06 µM (≈ 0.023 µg/mL)
MIC (rhinovirus A22): 0.02 µM (≈ 0.00767 µg/mL)
MIC (rhinovirus B86): 0.21 µM (≈ 0.0805 µg/mL)
MIC (rhinovirus B14 [5]): 1.2 µM (≈ 0.46 µg/mL)
MIC80 (Human rhinovirus sp. [1]): 0.33 µM (≈ 0.126 µg/mL)
MIC (rhinovirus B14 [2]): 1.2 µM (≈ 0.46 µg/mL)
MIC (rhinovirus A25): 0.29 µM (≈ 0.111 µg/mL)
MIC (rhinovirus A1B): 0.17 µM (≈ 0.0652 µg/mL)
MIC (rhinovirus B6): 0.23 µM (≈ 0.0882 µg/mL)
MIC (rhinovirus A41): 0.89 µM (≈ 0.341 µg/mL)
MIC (rhinovirus A67): 0.18 µM (≈ 0.069 µg/mL)

Compound: Cc1cc(CCCCCOc2c(Cl)cc(-c3ccoc3)cc2Cl)on1
MIC80 (Human rhinovirus sp. [1]): 2.9 µM (≈ 1.1 µg/mL)
MIC (rhinovirus B14 [7]): inactive

Compound: Cc1cc(CCCCCOc2c(Cl)cc(C3=NCCC3)cc2Cl)on1
MIC (rhinovirus B14 [7]): inactive

Compound: Cc1cc(CCCCCOc2c(Cl)cc(-c3ccsc3)cc2Cl)on1
MIC80 (Human rhinovirus sp. [1]): 2.88 µM (≈ 1.14 µg/mL)
MIC (rhinovirus B14 [7]): inactive

Compound: Cc1cc(CCCCCOc2c(Cl)cc(-c3ccc(Cl)s3)cc2Cl)on1
MIC80 (Human rhinovirus sp. [1]): 3.13 µM (≈ 1.35 µg/mL)
MIC (rhinovirus B14 [2]): 5.3 µM (≈ 2.28 µg/mL)

Compound: Cc1cc(CCCCCOc2c(Cl)cc(-c3nc(C)c(C)s3)cc2Cl)on1
MIC80 (Human rhinovirus sp. [1]): 2.14 µM (≈ 0.91 µg/mL)
MIC (rhinovirus B14 [2]): 2.59 µM (≈ 1.1 µg/mL)

Compound: Cc1cc(CCCCCOc2c(Cl)cc(-c3cnco3)cc2Cl)on1
MIC80 (Human rhinovirus sp. [1]): 2.24 µM (≈ 0.854 µg/mL)
MIC (rhinovirus B14 [2]): 12.8 µM (≈ 4.86 µg/mL)

Compound: Cc1cc(CCCCCOc2c(Cl)cc(-c3cccn3C)cc2Cl)on1
MIC (rhinovirus B14 [7]): inactive

More lines, now with the values ahead:

MIC80 (Human rhinovirus sp. [1]): 1.05 µM (≈ 0.399 µg/mL)
MIC (rhinovirus B14 [2]): 0.71 µM (≈ 0.27 µg/mL)
Compound: Cc1cc(CCCCCOc2c(Cl)cc(-c3ccco3)cc2Cl)on1

MIC80 (Human rhinovirus sp. [1]): 1.11 µM (≈ 0.44 µg/mL)
MIC (rhinovirus B14 [2]): 7.32 µM (≈ 2.9 µg/mL)
Compound: Cc1cc(CCCCCOc2c(Cl)cc(-c3cccs3)cc2Cl)on1

MIC (rhinovirus B14 [2]): 6.6 µM (≈ 2.58 µg/mL)
Compound: Cc1cc(CCCCCOc2c(Cl)cc(-c3cccnc3)cc2Cl)on1

MIC80 (Human rhinovirus sp. [1]): 1.93 µM (≈ 0.782 µg/mL)
MIC (rhinovirus B14 [2]): 5.88 µM (≈ 2.38 µg/mL)
Compound: Cc1cc(CCCCCOc2c(Cl)cc(-c3cccc(C)n3)cc2Cl)on1

MIC80 (Human rhinovirus sp. [1]): 1.71 µM (≈ 0.652 µg/mL)
MIC (rhinovirus B14 [2]): 1.83 µM (≈ 0.698 µg/mL)
Compound: Cc1cc(CCCCCOc2c(Cl)cc(-c3ncco3)cc2Cl)on1

MIC80 (Human rhinovirus sp. [1]): 1.38 µM (≈ 0.54 µg/mL)
MIC (rhinovirus B14 [2]): 6.64 µM (≈ 2.6 µg/mL)
Compound: Cc1cc(CCCCCOc2c(Cl)cc(-c3ccccn3)cc2Cl)on1

MIC (rhinovirus B14 [2]): 0.97 µM (≈ 0.38 µg/mL)
Compound: Cc1cc(CCCCCOc2c(Cl)cc(-c3ccncc3)cc2Cl)on1
